The values below come from ChEMBL document CHEMBL4837207, “Discovery of pyrrolo[2,3-d]pyrimidine derivatives as potent Axl inhibitors: Design, synthesis and biological evaluation” (Eur J Med Chem, 2021).

Series [1] addresses T1, Tyrosine-protein kinase receptor UFO (Homo sapiens, UniProt P30530).
T1 sequence (P30530 whole entry): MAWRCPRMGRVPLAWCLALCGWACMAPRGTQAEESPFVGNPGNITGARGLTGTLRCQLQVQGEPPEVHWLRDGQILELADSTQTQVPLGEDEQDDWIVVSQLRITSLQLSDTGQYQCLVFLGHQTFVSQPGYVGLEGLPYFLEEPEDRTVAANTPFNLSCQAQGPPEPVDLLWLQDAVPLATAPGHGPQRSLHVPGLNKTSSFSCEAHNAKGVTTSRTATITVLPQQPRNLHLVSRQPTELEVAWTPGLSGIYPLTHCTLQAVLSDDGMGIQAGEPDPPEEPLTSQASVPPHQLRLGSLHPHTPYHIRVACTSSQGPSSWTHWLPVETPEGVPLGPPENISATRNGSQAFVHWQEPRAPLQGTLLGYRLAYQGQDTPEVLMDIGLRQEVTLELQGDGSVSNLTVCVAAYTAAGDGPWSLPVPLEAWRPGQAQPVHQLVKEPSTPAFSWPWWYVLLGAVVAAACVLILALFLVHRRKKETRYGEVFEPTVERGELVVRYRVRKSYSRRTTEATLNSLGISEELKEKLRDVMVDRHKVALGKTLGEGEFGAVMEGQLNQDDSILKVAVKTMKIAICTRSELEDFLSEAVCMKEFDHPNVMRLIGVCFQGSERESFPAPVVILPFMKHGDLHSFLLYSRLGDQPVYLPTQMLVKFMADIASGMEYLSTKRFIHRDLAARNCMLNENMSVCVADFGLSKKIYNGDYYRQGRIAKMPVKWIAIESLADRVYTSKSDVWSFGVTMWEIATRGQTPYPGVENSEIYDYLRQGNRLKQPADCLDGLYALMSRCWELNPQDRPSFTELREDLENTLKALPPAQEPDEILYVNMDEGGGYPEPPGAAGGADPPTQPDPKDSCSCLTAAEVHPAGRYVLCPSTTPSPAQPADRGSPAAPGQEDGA
As to the kind of experiment: Inhibition of AXL (unknown origin) by ELISA.

In a further series the test system is MKN-45. As to the kind of experiment: Antiproliferative activity against human MKN-45 cells incubated for 72 hrs. The series is classed as functional, cell-based. The conditions noted are these: MKN-45, 72 h. Put shortly:
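MKN-45 cells (MET-amplified gastric carcinoma) grown in the supplier-recommended medium and serum, seeded at low density and treated the next day across a concentration range for 72 h. Proliferation read by SRB or CCK-8. IC50 obtained from a four-parameter concentration-response fit; mean ± SD of two independent assays.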

Series [2] in a line: Cmax in Sprague-Dawley rat at 3 mg/kg, po via gavage measured up to 24 hrs by LC-MS analysis. The series is classed as ADME, organism-based. The arrangement: route oral, dose 3 mg/kg, time <=24. The following applies: in vivo. The essentials: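 Male Sprague-Dawley rats (n = 3) dosed once by oral gavage at 3 mg/kg as a solution in 5% DMSO/95% (0.5% CMC-Na). Blood sampled at 0.25, 0.5, 1, 2, 4, 6, 8 and 24 h, kept on wet ice, serum separated by centrifugation and stored at -20 °C. Serum levels measured by LC-MS/MS; parameters reported as means.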

Series [3] addresses Vascular endothelial growth factor receptor 1 (Homo sapiens, UniProt P17948). As to the kind of experiment: Inhibition of VEGFR1 (unknown origin) by ELISA.
Series [4] addresses Mast/stem cell growth factor receptor Kit (Homo sapiens, UniProt P10721). As to the kind of experiment: Inhibition of Kit(unknown origin) by ELISA. On the technique in general: An ELISA detects its analyte on a solid surface through an enzyme-linked reagent.
Series [5] concerns the target Epidermal growth factor receptor (Homo sapiens, UniProt P00533). Description: Inhibition of EGFR (unknown origin) by ELISA.
Series [6] deals with Receptor tyrosine-protein kinase erbB-2 (Homo sapiens, UniProt P04626). As to the kind of experiment: Inhibition of ERBB2 (unknown origin) by ELISA.
Receptor tyrosine-protein kinase erbB-2, sequence (P04626 whole entry): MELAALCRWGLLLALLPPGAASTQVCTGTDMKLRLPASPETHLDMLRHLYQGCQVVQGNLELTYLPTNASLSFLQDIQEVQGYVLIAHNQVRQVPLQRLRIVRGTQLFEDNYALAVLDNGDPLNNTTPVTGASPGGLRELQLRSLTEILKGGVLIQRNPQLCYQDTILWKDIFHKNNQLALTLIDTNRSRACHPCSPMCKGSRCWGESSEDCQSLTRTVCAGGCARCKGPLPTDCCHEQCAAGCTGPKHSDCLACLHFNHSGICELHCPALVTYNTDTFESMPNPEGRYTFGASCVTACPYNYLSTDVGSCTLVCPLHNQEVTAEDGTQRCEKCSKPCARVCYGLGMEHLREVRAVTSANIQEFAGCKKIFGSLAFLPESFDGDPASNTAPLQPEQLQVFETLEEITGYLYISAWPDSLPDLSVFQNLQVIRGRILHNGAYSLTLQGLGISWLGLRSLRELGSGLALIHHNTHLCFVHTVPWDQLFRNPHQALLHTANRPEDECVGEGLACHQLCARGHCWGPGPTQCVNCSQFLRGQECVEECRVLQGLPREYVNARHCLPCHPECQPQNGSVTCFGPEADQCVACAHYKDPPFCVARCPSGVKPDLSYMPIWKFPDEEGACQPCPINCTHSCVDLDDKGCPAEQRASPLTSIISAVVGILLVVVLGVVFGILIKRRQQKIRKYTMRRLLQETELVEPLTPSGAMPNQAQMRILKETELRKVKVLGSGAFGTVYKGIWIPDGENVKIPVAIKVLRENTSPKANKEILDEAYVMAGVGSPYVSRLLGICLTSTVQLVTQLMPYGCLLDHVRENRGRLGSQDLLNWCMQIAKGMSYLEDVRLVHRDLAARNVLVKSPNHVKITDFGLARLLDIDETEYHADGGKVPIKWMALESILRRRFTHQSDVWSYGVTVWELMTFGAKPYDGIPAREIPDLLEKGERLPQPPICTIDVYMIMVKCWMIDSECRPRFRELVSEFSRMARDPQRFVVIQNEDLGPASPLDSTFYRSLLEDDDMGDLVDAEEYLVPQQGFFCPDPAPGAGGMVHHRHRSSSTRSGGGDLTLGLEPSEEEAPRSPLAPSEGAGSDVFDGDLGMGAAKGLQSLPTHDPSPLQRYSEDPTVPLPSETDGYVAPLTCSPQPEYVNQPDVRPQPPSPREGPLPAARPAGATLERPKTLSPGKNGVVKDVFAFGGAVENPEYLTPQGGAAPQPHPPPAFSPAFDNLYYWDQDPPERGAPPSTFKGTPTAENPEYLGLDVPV
Series [7] can be described thus: Inhibition of ABL (unknown origin) by ELISA. Also noted: species or system Homo sapiens.
In series [8] the target is Insulin-like growth factor 1 receptor (Homo sapiens, UniProt P08069). Description: Inhibition of IGF1R (unknown origin) by ELISA.
Insulin-like growth factor 1 receptor, sequence (P08069 31-736 limits assumed): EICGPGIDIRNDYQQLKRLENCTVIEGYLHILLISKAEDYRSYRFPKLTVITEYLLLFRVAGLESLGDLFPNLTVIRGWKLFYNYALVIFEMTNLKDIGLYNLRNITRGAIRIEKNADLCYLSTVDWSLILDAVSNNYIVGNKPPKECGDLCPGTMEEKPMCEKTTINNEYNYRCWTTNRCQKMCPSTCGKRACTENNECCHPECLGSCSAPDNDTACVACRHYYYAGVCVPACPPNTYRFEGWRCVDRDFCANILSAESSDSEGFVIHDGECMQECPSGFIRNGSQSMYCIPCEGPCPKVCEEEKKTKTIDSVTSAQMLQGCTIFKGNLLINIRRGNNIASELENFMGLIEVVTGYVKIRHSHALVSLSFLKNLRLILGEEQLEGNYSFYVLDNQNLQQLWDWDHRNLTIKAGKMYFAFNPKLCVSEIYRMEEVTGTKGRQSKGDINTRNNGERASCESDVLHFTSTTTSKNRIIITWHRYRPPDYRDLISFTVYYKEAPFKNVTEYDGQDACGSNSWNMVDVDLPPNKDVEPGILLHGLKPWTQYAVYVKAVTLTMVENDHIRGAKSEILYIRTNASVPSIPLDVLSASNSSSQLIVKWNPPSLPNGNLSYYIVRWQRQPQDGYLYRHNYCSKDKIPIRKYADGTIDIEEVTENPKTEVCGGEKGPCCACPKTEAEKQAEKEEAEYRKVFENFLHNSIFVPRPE
Insulin-like growth factor 1 receptor, sequence (P08069 741-1367 limits assumed): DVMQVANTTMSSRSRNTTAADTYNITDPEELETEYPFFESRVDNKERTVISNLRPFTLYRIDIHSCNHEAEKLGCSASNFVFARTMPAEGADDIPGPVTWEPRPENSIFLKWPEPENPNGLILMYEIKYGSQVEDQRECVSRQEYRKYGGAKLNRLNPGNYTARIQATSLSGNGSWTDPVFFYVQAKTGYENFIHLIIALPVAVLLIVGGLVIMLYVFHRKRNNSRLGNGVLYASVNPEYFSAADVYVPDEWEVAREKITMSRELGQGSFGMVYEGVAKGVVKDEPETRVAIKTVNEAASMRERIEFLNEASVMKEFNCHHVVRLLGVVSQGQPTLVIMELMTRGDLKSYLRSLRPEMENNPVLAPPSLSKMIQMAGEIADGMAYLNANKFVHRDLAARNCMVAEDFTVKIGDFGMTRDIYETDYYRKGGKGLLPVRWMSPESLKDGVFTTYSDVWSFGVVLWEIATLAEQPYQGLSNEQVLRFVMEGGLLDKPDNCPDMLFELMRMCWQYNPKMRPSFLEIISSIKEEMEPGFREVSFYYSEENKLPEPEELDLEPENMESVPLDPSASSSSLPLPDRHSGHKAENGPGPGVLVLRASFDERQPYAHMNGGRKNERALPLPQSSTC
Series [9] deals with T2, Tyrosine-protein kinase receptor UFO (Mus musculus) (UniProt Q00993).
T2 sequence (whole entry): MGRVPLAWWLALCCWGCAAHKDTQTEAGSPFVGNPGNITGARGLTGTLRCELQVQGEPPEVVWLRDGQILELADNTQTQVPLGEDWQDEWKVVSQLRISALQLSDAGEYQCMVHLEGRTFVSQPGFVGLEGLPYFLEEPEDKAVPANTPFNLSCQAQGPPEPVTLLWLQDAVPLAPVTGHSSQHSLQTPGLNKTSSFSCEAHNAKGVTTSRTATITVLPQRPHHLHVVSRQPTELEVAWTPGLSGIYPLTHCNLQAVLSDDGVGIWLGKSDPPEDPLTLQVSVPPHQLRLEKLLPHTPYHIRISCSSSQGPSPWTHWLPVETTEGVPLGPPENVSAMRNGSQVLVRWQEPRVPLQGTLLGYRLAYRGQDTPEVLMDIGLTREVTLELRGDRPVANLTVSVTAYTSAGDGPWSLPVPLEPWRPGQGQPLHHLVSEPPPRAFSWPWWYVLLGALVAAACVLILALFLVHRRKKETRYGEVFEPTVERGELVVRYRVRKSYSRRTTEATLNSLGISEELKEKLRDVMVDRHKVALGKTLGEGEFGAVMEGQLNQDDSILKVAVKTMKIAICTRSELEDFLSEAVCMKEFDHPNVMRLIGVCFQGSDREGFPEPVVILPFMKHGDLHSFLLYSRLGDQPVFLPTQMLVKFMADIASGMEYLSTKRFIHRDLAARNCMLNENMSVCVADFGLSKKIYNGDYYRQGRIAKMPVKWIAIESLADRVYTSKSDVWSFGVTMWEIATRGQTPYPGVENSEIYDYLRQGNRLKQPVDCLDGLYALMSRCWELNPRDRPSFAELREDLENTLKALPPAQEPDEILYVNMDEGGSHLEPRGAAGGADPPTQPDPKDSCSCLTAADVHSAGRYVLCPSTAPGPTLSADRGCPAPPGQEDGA
Description: Inhibition of AXL phosphorylation in mouse BaF3 by Western blot analysis. The conditions noted are these: dose 0.1-10 nM. The essentials: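 Cells in exponential growth (BaF3 engineered to stably express constitutively active human wild-type TEL-Axl; MKN-45) exposed to the indicated concentrations for 2 h, then lysed in 1× SDS sample buffer. Phosphorylated proteins detected by Western blot.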
In general terms: A western blot detects proteins with antibodies after separation by electrophoresis.

The test system of the next series is BaF3. Description: Antitumor activity against mouse BaF3 cells stably expressing human TEL-AXL xenografted in nude mouse assessed as tumor growth inhibition at 50 to 100 mg/kg, po administered once daily for 14 consecutive days relative to control. The conditions noted are these: dose 50-100 mg/kg; time 14 day. The series is classed as functional. A general note: Xenograft models place foreign cells or tissue in a host animal.

Series [10] in a line: Toxicity in nude mouse xenografted with mouse BaF3 cells stably expressing human TEL-AXL assessed as body weight at 10 to 100 mg/kg, po administered once daily for 14 consecutive days. The series is classed as organism-based. The following applies: in vivo, 336 h, dose 10-100 mg/kg, time 14 day. Put shortly: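 BaF3/TEL-Axl cells implanted subcutaneously in nude mice and grown to 700–800 mm³; 1.5 mm³ tumor fragments then transplanted sc into the right flank. At 100–200 mm³, mice were randomized (n = 6 per treated group, 12 vehicle). Oral dosing once daily for 14 days at 10 or 50 mg/kg, with the higher dose raised to 100 mg/kg from day 8. Body weight tracked throughout treatment.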

Vascular endothelial growth factor receptor 1, sequence (P17948 whole entry): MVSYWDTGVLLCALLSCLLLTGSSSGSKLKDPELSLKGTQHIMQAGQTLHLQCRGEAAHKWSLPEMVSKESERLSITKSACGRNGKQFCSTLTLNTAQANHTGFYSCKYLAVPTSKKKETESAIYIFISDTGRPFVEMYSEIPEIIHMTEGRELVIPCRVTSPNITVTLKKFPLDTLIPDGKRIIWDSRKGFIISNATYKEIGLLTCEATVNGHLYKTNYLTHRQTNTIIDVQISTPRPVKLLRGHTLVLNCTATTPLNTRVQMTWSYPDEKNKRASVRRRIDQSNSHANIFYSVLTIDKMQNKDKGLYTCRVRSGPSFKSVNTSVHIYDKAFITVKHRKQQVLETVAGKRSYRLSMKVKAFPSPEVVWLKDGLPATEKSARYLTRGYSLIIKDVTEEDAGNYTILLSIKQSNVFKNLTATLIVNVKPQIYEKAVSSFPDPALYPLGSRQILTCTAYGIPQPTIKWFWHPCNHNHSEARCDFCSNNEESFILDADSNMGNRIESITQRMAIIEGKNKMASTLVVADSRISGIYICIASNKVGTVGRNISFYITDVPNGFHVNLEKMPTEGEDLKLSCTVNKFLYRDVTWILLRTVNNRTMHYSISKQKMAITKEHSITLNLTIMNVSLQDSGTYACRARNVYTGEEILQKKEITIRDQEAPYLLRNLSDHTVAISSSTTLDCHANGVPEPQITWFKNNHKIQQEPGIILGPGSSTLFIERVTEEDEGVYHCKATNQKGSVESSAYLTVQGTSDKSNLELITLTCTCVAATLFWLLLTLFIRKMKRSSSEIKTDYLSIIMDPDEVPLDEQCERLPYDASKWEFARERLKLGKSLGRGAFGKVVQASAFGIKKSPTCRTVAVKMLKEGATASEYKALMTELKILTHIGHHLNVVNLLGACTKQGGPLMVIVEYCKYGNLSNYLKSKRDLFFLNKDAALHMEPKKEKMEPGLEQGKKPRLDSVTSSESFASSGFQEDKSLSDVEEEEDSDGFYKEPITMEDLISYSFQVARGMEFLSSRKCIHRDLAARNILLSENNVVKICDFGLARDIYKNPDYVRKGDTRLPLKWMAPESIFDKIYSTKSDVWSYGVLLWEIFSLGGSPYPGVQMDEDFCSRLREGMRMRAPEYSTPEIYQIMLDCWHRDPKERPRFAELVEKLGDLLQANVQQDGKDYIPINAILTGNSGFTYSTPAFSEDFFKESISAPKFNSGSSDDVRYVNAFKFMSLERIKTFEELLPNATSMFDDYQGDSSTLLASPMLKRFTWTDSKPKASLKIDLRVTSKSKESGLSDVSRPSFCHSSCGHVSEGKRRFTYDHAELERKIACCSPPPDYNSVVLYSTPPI
Mast/stem cell growth factor receptor Kit, sequence (P10721 whole entry): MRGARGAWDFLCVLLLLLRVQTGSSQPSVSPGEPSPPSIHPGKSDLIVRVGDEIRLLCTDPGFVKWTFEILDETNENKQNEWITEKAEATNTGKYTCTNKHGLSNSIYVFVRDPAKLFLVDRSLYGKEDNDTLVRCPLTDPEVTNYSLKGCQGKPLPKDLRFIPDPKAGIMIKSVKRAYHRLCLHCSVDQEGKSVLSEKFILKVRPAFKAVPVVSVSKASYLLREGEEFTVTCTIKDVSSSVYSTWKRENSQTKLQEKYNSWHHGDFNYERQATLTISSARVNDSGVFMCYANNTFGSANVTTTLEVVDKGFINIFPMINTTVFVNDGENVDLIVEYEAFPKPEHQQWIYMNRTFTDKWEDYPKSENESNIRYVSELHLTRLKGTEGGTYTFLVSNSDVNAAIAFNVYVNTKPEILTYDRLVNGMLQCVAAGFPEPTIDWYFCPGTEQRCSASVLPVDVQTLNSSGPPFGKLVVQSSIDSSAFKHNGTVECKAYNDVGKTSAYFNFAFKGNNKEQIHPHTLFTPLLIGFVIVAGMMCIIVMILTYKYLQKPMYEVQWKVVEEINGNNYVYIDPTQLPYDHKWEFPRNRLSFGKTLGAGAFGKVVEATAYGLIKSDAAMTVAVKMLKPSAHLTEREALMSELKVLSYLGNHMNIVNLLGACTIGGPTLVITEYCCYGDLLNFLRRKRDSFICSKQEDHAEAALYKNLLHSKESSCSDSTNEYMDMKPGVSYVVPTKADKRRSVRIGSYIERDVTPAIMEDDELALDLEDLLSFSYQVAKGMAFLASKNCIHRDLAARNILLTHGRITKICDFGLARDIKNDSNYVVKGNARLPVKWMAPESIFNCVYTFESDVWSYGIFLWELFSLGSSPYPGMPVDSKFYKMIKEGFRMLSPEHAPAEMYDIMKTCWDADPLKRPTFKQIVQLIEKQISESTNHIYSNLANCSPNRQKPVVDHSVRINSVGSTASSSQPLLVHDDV

In general, IC50 refers to the concentration that gives 50% inhibition. A higher IC50 goes with lower potency. The term Cmax denotes the maximum level reached in the sampled fluid or tissue. For orientation: TGI means how far tumour growth fell short of that in controls. On to `CC(C)n1cc(C(=O)Nc2cc(F)c(-c3c[nH]c4ncnc(N)c34)cc2F)c(=O)c(-c2ccc(F)cc2)c1`, for which the IC50 in series [1] was below 0.2 nM; in the series with MKN-45 it was 13.2 nM; in [3] it was above 1000 nM; in series [4] it was above 1000 nM; in series [5] it was above 1000 nM; in [6], above 1000 nM. Further, the half-inhibitory concentration (IC50) in series [7] and in series [8] was above 1000 nM throughout. This compound also came in with a Cmax in series [2] of 14100 ng/mL. Moreover, in series [9], the inhibition entry was “Dose-Dependent Effect”. For the same compound, in the series with BaF3, the TGI is listed as 67.4%. Moreover, the Activity result in series [10] is recorded as “Non-Toxic”.
